Measured values reported in ChEMBL document CHEMBL1122889, “Amino acid derived latent isocyanates: irreversible inactivation of porcine pancreatic elastase and human leukocyte elastase” (J Med Chem, 1985).

Experiments:
[1] = biological target: T1, Neutrophil elastase (Homo sapiens, UniProt P08246); assay: Ki value was evaluated for the inhibition of human leukocyte elastase
T1 sequence (P08246 whole entry): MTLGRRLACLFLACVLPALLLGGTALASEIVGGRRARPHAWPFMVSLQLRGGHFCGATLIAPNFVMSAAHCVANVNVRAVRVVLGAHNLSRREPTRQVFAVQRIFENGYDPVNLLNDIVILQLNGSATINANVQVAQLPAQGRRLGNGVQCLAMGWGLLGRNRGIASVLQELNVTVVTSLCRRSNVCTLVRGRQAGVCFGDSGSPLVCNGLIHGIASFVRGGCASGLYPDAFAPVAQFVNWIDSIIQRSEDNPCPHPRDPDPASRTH
In short: (§1)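 HLE, 1.6 × 10⁻⁷ M, in Tris-HCl buffer pH 8.0 at 25 °C. Inhibitor was dissolved in N-methylpyrrolidinone. Loss of activity was followed continuously with succinyl-L-trialanyl-p-nitroanilide at 410 nm as a pseudo-first-order reaction, and rate constants were found by the Tsou method. Ki and k3 were taken from the double-reciprocal replot 1/kobsd vs 1/[I].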

[2] = biological target: Pancreatic elastase (Sus scrofa, UniProt P08419+P00772); assay: Ki value was evaluated for the inhibition of porcine pancreatic elastase; type: protein assay
In short: (§2)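 PPE, 9.0 × 10⁻⁶ M, incubated with inhibitor in acetonitrile in 50 mM phosphate pH 6.5 at 25 °C, at inhibitor:enzyme ratios of 20–150. Aliquots taken over time were assayed with Boc-L-Ala-p-nitrophenyl ester: 30 s preincubation, then absorbance change over 2 min at 347.5 nm. Controls contained acetonitrile. Kobs came from ln(Et/E0) vs time, two runs per concentration. Ki and k3 came from the double-reciprocal replot, and k3/Ki was computed.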

[3] = biological target: T2, Pancreatic elastase (Sus scrofa) (UniProt P08419+P00772); assay: k3 value was evaluated for the inhibition of porcine pancreatic elastase; type: protein assay; in short: as §2
[4] = biological target: T3, Neutrophil elastase (Homo sapiens) (UniProt P08246); assay: k3 value was evaluated for the inhibition of human leukocyte elastase; in short: as §1
T3 sequence (whole entry): T1 sequence (P08246 whole entry)

[5] = biological target: T2, Pancreatic elastase (Sus scrofa); assay: k3 value was evaluated for the inhibition of porcine pancreatic Elastase; type: protein assay; in short: as §2
[6] = biological target: T3, Neutrophil elastase (Homo sapiens); assay: Percent inhibition against human leukocyte elastase; details: concentration not given here
In short: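 HLE, 1.53 × 10⁻⁴ M stock in Tris-HCl pH 7.5, was incubated with inhibitor for 20 min. Residual activity was assayed by adding succinyltrialanyl-p-nitroanilide (2.3 × 10⁻³ M stock in Tris buffer).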

[7] = biological target: T2, Pancreatic elastase (Sus scrofa); assay: Percent inhibition against porcine pancreatic elastase; type: protein assay; details: concentration not given here
In short: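 PPE, 4.50 × 10⁻⁶ M stock in phosphate buffer pH 6.5, was incubated at 25 °C for 20 min with inhibitor (2.50 × 10⁻³ M stock in acetonitrile). Remaining activity was assayed by adding Boc-L-alanyl-p-nitroanilide (2.22 × 10⁻² M stock).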

[8] = biological target: T2, Pancreatic elastase (Sus scrofa); assay: k3/k1 ratio of the compound; type: protein assay; in short: as §2

Structure (SMILES) | Ki [2] [µM] | k3 [5] [min⁻¹] | further results
COC(=O)[C@@H](NC(=O)n1ccnc1)C(C)C | 1110 |  | Ki [1]: 1800 µM; k3 [3]: 0.183 min⁻¹; k3 [4]: 20.8 min⁻¹
COC(=O)C(CCSC)N=C=O (centres undefined) |  |  | inhibition [6]: 100%; inhibition [7]: 27%
COC(=O)[C@H](CC(C)C)NC(=O)n1ccnc1 | 1170 | 0.04 | k3/k1 [8]: 0.5 M⁻¹ s⁻¹
CCC[C@H](NC(=O)n1ccnc1)C(=O)OC | 840 | 0.322 | Ki [1]: 320 µM; k3 [4]: 9.6 min⁻¹
COC(=O)[C@H](CCSC)NC(=O)n1ccnc1 |  |  | inhibition [6]: 100%; inhibition [7]: 0%
CCC(C)[C@H](NC(=O)n1ccnc1)C(=O)OC (some centres undefined) | 1220 | 0.07 | k3/k1 [8]: 1 M⁻¹ s⁻¹
CCCC(N=C=O)C(=O)OC (centres undefined) |  |  | inhibition [6]: 100%; inhibition [7]: 98%

Continued, in another order:

Ki [2] [µM] | k3 [5] [min⁻¹] | Structure (SMILES) | further results
1940 | 0.255 | CCCCC(NC(=O)n1ccnc1)C(=O)OC (centres undefined) | Ki [1]: 1000 µM; k3 [4]: 10 min⁻¹
7230 | 0.06 | CCCCNC(=O)n1cnc(C)c1 | 
2410 | 0.12 | CCCCCCCc1nccn1C(=O)NCCCC | 
1400 |  | CCCCNC(=O)n1ccnc1 | k3 [3]: 0.66 min⁻¹
2410 | 0.3 | CCCCNC(=O)n1ccnc1C | 
470 | 0.12 | CCCCNC(=O)n1ccnc1CC | 
